In brackets after ≈: the same amount, converted by molar mass.
Assays:
Type in all cases: functional, cell-based
Conditions in all cases: Oryctolagus cuniculus
[1] = tested on: PRK; assay: Concentration required to reduce HSV-1(KOS) induced cytopathogenicity in primary Rabbit by 50%
Outline: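 Confluent primary rabbit kidney cell cultures inoculated with 100 CCID50 HSV-1 (KOS); varying compound concentrations added immediately after virus adsorption. Cytopathogenicity scored once virus-infected untreated controls reached 100% cell destruction; IC50 = concentration reducing cytopathogenicity by 50%.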

[2] = tested on: PRK; assay: Concentration required to reduce HSV-1(KOS) induced cytopathogenicity primary rabbit kidney by 50% was measured by the addition of [Me-3H]-dThd
[3] = tested on: PRK; assay: Concentration required to reduce HSV-1(KOS) induced cytopathogenicity primary rabbit kidney by 50% was measured by the addition of [1,'2'-3H]dUrd
[4] = tested on: PRK; assay: Concentration required to reduce HSV-1 induced cytopathogenicity by 50% in primary rabbit kidney (PRK) cells; 2-4
[5] = tested on: PRK; assay: Compound was evaluated for antiviral activity in rabbit kidney cells infected with vaccinia virus
[6] = tested on: PRK; assay: Concentration required to reduce HSV-1(KOS) induced cytopathogenicity by 50%
Outline: (§1)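 PRK cell cultures infected with 100 CCID50 HSV-1 (KOS), then given varying compound concentrations right after virus adsorption, without added nucleoside.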

[7] = tested on: PRK; assay: Concentration required to reduce HSV-1(KOS) induced cytopathogenicity by 50% was measured by the addition of [1,'2'-3H]dUrd
Outline: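 HSV-1 (KOS) cytopathogenicity in PRK cells (100 CCID50 inoculum) with dThd or dUrd, unlabelled, added together with test compound at 100 μg/mL final, the highest level not itself inhibiting virus replication. CPE scored at 100% destruction in untreated infected controls; IC50 = concentration halving cytopathogenicity.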

[8] = tested on: PRK; assay: Concentration required to inhibit incorporation of [Me-3H]-dThd into DNA of primary rabbit kidney (PRK) cells by 50%
Outline: (§2)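 Uninfected primary rabbit kidney cells; IC50 = concentration reducing incorporation of [Me-3H]dThd or [1',2'-3H]dUrd into host cell DNA by 50%.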

[9] = tested on: PRK; assay: Concentration required to inhibit incorporation of [1,'2'-3H]dUrd into DNA of primary rabbit kidney (PRK) cells by 50%; outline: as §2
[10] = tested on: PRK; assay: Concentration required to reduce HSV-2 induced cytopathogenicity by 50% in primary rabbit kidney (PRK) cells; 10-150
[11] = tested on: PRK; assay: Concentration required to reduce TK-HSV-1 (B2006) induced cytopathogenicity by 50% in primary rabbit kidney (PRK) cells
[12] = tested on: PRK; assay: Concentration required to reduce HSV-1(KOS) induced cytopathogenicity by 50% was measured by the addition of [Me-3H]-dThd
[13] = tested on: PRK; assay: Concentration required to reduce HSV-1(KOS) induced cytopathogenicity by 50% was measured; outline: as §1
[14] = tested on: PRK; assay: Concentration required to reduce HSV-1 induced cytopathogenicity by 50% in primary rabbit kidney (PRK) cells; 1-1.5
[15] = tested on: PRK; assay: Concentration required to reduce HSV-2 induced cytopathogenicity by 50% in primary rabbit kidney (PRK) cells; 7-40
[16] = tested on: PRK; assay: Concentration required to reduce HSV-1 induced cytopathogenicity by 50% in primary rabbit kidney (PRK) cells
[17] = tested on: PRK; assay: Concentration required to reduce HSV-2 induced cytopathogenicity by 50% in primary rabbit kidney (PRK) cells; 0.2-0.4
[18] = tested on: PRK; assay: Concentration required to reduce HSV-1 induced cytopathogenicity by 50% in primary rabbit kidney (PRK) cells; 4-10
[19] = tested on: PRK; assay: Concentration required to reduce HSV-2 induced cytopathogenicity by 50% in primary rabbit kidney (PRK) cells; 2-4

| Structure (SMILES) | IC50 [5] [µg/mL] | IC50 [7] [µg/mL] | IC50 [8] [µg/mL] | IC50 [9] [µg/mL] | IC50 [11] [µg/mL] | IC50 [12] [µg/mL] | IC50 [13] [µg/mL] | also measured |
| --- | --- | --- | --- | --- | --- | --- | --- | --- |
| O=c1[nH]c(=O)n([C@H]2C[C@H](O)[C@@H](CO)O2)cc1F [FLOXURIDINE] |  |  |  |  |  |  |  | IC50 [1]: 1 µg/mL (≈ 4.06 µM); IC50 [2]: > 400 µg/mL; IC50 [3]: 10 µg/mL (≈ 40.6 µM) |
| N#CCOc1cn([C@H]2C[C@H](O)[C@@H](CO)O2)c(=O)[nH]c1=O | 150 (≈ 530 µM) | > 400 | 400 (≈ 1410 µM) | > 400 | > 400 | > 400 |  | IC50 [4]: 2 µg/mL (≈ 7.06 µM); IC50 [6]: 1.5 µg/mL (≈ 5.3 µM); IC50 [10]: 10 µg/mL (≈ 35.3 µM) |
| N#Cc1cn([C@H]2C[C@H](O)[C@@H](CO)O2)c(=O)[nH]c1=O |  |  | > 400 | 8 (≈ 31.6 µM) |  |  |  |  |
| C#CCOc1cn([C@H]2C[C@H](O)[C@@H](CO)O2)c(=O)[nH]c1=O | 20 (≈ 70.9 µM) | 40 (≈ 142 µM) | 200 (≈ 709 µM) | 100 (≈ 354 µM) | > 200 | 400 (≈ 1420 µM) | 0.7 (≈ 2.48 µM) | IC50 [14]: 1 µg/mL (≈ 3.54 µM); IC50 [15]: 19 µg/mL (≈ 67.3 µM) |
| O=c1[nH]c(=O)n([C@H]2C[C@H](O)[C@@H](CO)O2)cc1I [IDOXURIDINE] | 0.4 (≈ 1.13 µM) |  | 1 (≈ 2.82 µM) | 0.3 (≈ 0.847 µM) | 200 (≈ 565 µM) |  |  | IC50 [16]: 0.1 µg/mL (≈ 0.282 µM); IC50 [17]: 0.2 µg/mL (≈ 0.565 µM) |
| Nc1ncnc2c1ncn2[C@@H]1O[C@H](CO)[C@@H](O)[C@@H]1O [VIDARABINE] | 0.4 (≈ 1.5 µM) | 1 (≈ 3.74 µM) | 20 (≈ 74.8 µM) | 10 (≈ 37.4 µM) | 10 (≈ 37.4 µM) | 1 (≈ 3.74 µM) | 4 (≈ 15 µM) | IC50 [18]: 7 µg/mL (≈ 26.2 µM); IC50 [19]: 3 µg/mL (≈ 11.2 µM) |
